Calls of active or inactive are those of the source. The calls are words filed in the database; no cut-off is given here.
How the values were obtained:
[1] = target: Cannabinoid receptor 2 (Mus musculus) (UniProt P47936); test: Antagonist activity at CB2 receptor in mouse MC3T3-E1 cells assessed as inhibition of HU308-induced collagen I gene expression at 1 uM pretreated with compound and HU308 for 24 hrs followed by further incubation with HU308 for 48 hrs by real time PCR analysis; type: cell-based; conditions: filed as antagonist, time 72.0 hrs
Cannabinoid receptor 2 (Mus musculus), sequence (P47936 whole entry): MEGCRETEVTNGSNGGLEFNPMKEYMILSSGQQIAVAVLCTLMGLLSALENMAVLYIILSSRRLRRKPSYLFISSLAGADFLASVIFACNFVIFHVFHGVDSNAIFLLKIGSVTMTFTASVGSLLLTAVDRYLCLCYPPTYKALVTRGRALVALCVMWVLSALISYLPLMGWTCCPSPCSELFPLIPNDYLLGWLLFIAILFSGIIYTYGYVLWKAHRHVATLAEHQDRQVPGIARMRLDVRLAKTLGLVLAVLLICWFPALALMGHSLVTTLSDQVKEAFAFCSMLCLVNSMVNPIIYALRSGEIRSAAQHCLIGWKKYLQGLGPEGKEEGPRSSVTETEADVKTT
Summary of the method: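 MC3T3-E1 cells seeded 24 h in DMEM/10% FBS, then pre-treated 24 h in osteogenic medium (ascorbic acid, dexamethasone, β-glycerophosphate) with 10⁻⁶ M antagonist plus HU308 10⁻⁸ M; medium then replaced by osteogenic medium with HU308 10⁻⁸ M alone (controls vehicle) for 48 h more. Collagen I mRNA by RT-qPCR, ΔΔCT; three experiments in triplicate.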

[2] = organism: Mus musculus; test: Antagonist activity at cannabinoid receptor in ICR mouse vas deferens assessed as reduction of WIN55212-2-induced inhibition of electrically evoked contraction at 1 uM incubated for 10 mins prior to WIN55212-2 addition; type: tissue-based
[3] = system: MC3T3-E1; test: Cytotoxicity against mouse MC3T3-E1 cell assessed as reduction in cell viability at 1 uM incubated for 48 hrs by MTT assay; type: cell-based; conditions: mc3t3-e1, 48 h
Summary of the method: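 MC3T3-E1 cells in 96-well plates, 24 h in DMEM/10% FBS, then 48 h with compound at 10⁻⁶ M or vehicle; viability by MTT reduction; three experiments in sextuplicate.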

[4] = system: HEK293-EBNA; test: Selectivity index, ratio of Ki for human CB1R transfected in HEK293EBNA cell membrane to ratio of Ki for human CB2R transfected in HEK293EBNA cell membrane incubated for 90 mins by Microbeta TriLux based luminescence analysis
Summary of the method: (§1)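 Membranes of HEK293EBNA cells expressing human CB1 (~0.415 mg/mL protein) or CB2 (~0.18 mg/mL) incubated 90 min at 30 °C with [³H]-CP55940 (0.54 nM CB1; 0.33 nM CB2) and competitor, in Tris buffer pH 7.4 with EDTA, MgCl₂, BSA. Filtered, washed, bound radioactivity counted; IC50 by curve fitting, Ki by Cheng–Prusoff; selectivity = Ki CB1/Ki CB2.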

[5] = target: Cannabinoid receptor 2 (Mus musculus) (UniProt P47936); test: Agonist activity at CB2 receptor in mouse MC3T3-E1 cells assessed as induction of bone activity by measuring increase in collagen I gene expression at 1 uM incubated for 72 hrs by real time PCR analysis; type: cell-based
Summary of the method: (§2)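 MC3T3-E1 cells in DMEM/10% FBS for 24 h; attached cells moved to osteogenic medium (50 μg/mL ascorbic acid, 10⁻⁹ M dexamethasone, 10 mM β-glycerophosphate) with agent (HU308 10⁻⁶–10⁻⁸ M; antagonists 10⁻⁶ M) or vehicle, 72 h at 37 °C, 5% CO₂. Collagen type I mRNA from total RNA by RT-qPCR, ΔΔCT relative quantification; three experiments in triplicate.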

[6] = target: T1, Cannabinoid receptor 1 (Homo sapiens, UniProt P21554); test: Displacement of [3H]CP55940 from human CB1R transfected in HEK293EBNA cell membranes incubated for 90 mins by Microbeta TriLux based luminescence analysis; set-up: species or system HEK293-EBNA
T1 sequence (P21554 whole entry): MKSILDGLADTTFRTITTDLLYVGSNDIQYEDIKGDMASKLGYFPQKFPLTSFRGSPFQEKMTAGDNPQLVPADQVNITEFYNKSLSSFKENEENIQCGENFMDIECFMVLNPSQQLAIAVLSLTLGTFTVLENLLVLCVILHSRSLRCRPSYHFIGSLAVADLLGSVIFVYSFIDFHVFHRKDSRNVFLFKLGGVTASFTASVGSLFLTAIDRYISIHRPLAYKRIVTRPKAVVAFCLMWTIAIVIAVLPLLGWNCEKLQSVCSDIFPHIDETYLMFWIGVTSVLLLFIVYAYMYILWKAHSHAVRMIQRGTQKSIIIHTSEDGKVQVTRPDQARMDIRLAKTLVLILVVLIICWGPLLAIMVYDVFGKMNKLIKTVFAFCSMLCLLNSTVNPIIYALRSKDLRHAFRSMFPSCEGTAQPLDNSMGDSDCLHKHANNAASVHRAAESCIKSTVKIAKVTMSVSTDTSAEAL

[7] = target: Cannabinoid receptor 2 (Homo sapiens, UniProt P34972); test: Displacement of [3H]CP55940 from human CB2R transfected in HEK293EBNA cell membrane incubated for 90 mins by Microbeta TriLux based luminescence analysis; type: cell membranes, HEK293-EBNA
Cannabinoid receptor 2, sequence (P34972 whole entry): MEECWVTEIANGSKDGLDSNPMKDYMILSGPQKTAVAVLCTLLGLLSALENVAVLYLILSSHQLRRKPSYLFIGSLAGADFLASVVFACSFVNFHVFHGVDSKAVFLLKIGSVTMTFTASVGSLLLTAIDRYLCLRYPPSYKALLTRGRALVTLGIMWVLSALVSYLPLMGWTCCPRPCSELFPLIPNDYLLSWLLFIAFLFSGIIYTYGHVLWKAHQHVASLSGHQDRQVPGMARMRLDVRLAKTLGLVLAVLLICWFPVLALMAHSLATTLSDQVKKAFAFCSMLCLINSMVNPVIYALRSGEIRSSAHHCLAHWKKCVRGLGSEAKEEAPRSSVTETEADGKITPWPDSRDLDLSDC

[8] = target: T1, Cannabinoid receptor 1; test: Displacement of [3H]CP55940 from human CB1R transfected in HEK293EBNA cell membrane incubated for 90 mins by Microbeta TriLux based luminescence analysis relative to control; type: cell membranes; conditions: HEK293-EBNA; summary of the method: as §1
[9] = target: Cannabinoid receptor 2 (Mus musculus) (UniProt P47936); test: Agonist activity at CB2 receptor in mouse MC3T3-E1 cells assessed as induction of bone activity by measuring increase in collagen I gene expression at 0.01 to 1 uM incubated for 72 hrs by real time PCR analysis; type: cell-based; conditions: filed as agonist, dose microM 0.01-1, time 72.0 hrs; summary of the method: as §2

SMILES | inhibition ([2]; filed as antagonist) | Ratio Ki [4] | Ki [6] [µM] | Ki [7] [µM] | inhibition [2] | also measured
O=[N+]([O-])c1ccc2c(c1)c(OCC1CCCCC1)nn2Cc1ccccc1 | Active | > 444 | – | – | – | inhibition [1]: Active; Activity [3]: Non-Toxic; Activity [5]: inactive
Cn1nc(OCc2ccc3ccccc3c2)c2ccccc21 | Active | 0.4 | 4 | 10.1 | – | –
Cc1c(C(=O)NN2CCCCC2)nn(-c2ccc(Cl)cc2Cl)c1-c1ccc(I)cc1 | Active | – | – | – | – | –
O=[N+]([O-])c1ccc2[nH]nc(OCc3ccc4ccccc4c3)c2c1 | – | 2.7 | 13.6 | 5 | inactive | –
COc1ccc(COc2n[nH]c3ccc([N+](=O)[O-])cc23)cc1 | – | > 22.2 | > 40 | 1.8 | inactive | –
O=[N+]([O-])c1ccc2c(c1)c(OCc1ccc3ccccc3c1)nn2Cc1ccccc1 | – | > 25 | – | – | inactive | –
Cn1nc(OCCc2ccccc2)c2cc([N+](=O)[O-])ccc21 | – | > 33.3 | > 40 | 1.2 | inactive | inhibition [8]: 25%
CCCCCCC(C)(C)c1cc(OC)c([C@H]2C=C(CO)[C@H]3C[C@@H]2C3(C)C)c(OC)c1 | – | – | – | – | – | Activity [9]: Active
Nc1ccc2c(c1)c(OCc1ccccc1)nn2Cc1ccccc1 | Active | 2.5 | – | – | – | –
c1ccc2c(COc3n[nH]c4ccccc34)cccc2c1 | – | 3.6 | 1.6 | 0.44 | inactive | –
CCCn1nc(OCc2ccc3ccccc3c2)c2cc([N+](=O)[O-])ccc21 | Active | 0.8 | 0.356 | 0.47 | – | inhibition [1]: Active; Activity [3]: Non-Toxic; Activity [5]: inactive
c1ccc2cc(COc3n[nH]c4ccccc34)ccc2c1 | – | 3.1 | 21.7 | 7 | inactive | –
c1ccc2cc(COc3nn(CCC4CCCCC4)c4ccccc34)ccc2c1 | – | < 0.004 | 0.15 | > 40 | inactive | –
COc1ccc(COc2n[nH]c3ccccc23)cc1 | – | 4.7 | 21 | 4.5 | inactive | –
CCCCCn1nc(OCc2ccc(OC)cc2)c2cc([N+](=O)[O-])ccc21 | Active | 1.6 | – | – | – | –
CCCCCOc1nn(CCCCC)c2ccc([N+](=O)[O-])cc12 | – | 1.9 | – | – | inactive | –
c1ccc2c(c1)c(OCC1CCCCC1)nn2CC1CCCCC1 | – | 0.2 | – | – | inactive | –
CCCn1nc(OCc2ccc3ccccc3c2)c2cc(N)ccc21 | – | 0.6 | 1.6 | 2.9 | inactive | –
O=[N+]([O-])c1ccc2c(c1)c(OCc1ccccc1)nn2Cc1ccccc1 | – | 3 | – | – | inactive | –
c1ccc(COc2nn(Cc3ccccc3)c3ccccc23)cc1 | – | 0.7 | – | – | inactive | –
O=[N+]([O-])c1ccc2[nH]nc(OCc3cccc4ccccc34)c2c1 | Active | > 44.4 | > 40 | 0.9 | – | inhibition [8]: 38%
Cn1nc(OCc2cccc3ccccc23)c2cc([N+](=O)[O-])ccc21 | Active | > 160 | ≥ 40 | 0.25 | – | –
Cn1nc(OCc2ccc3ccccc3c2)c2cc([N+](=O)[O-])ccc21 | Active | > 11.4 | > 40 | 3.5 | – | –
CCCCCn1nc(OCc2ccc3ccccc3c2)c2cc([N+](=O)[O-])ccc21 | – | 1.2 | – | – | inactive | –

From ChEMBL document CHEMBL4725407, “New cannabinoid receptor antagonists as pharmacological tool” (Bioorg Med Chem, 2020)
